For ten compounds, IC50 results are on record in ChEMBL document CHEMBL4823242, “Cytotoxic Naphthoquinone Analogues, Including Heterodimers, and Their Structure Elucidation Using LR-HSQMBC NMR Experiments” (J Nat Prod, 2021).

Holding throughout (type): functional, cell-based
Experiment [1] concerns MDA-MB-435. The experiment is described as follows: Cytotoxicity against human MDA-MB-435 cells after 72 hrs by Cell Titer-Blue cell viability assay. Conditions: MDA-MB-435, 72 h. The gist of the method: (§1)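 Cells kept at 37 °C, 5% CO2 in RPMI 1640 with 10% FBS, penicillin 100 units/mL and streptomycin 100 μg/mL. Log-phase cells harvested by trypsin, washed twice, seeded at 5,000 per well and left overnight. DMSO-dissolved samples diluted and added, then 72 h at 37 °C. Viability read by CellTiter-Blue absorbance. IC50 is the concentration giving 50% growth relative to DMSO control.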
Background: Alamar Blue is a resazurin reagent that responds to reducing activity.

In experiment [2] the test system is MDA-MB-231. The experiment is described as follows: Cytotoxicity against human MDA-MB-231 cells after 72 hrs by Cell Titer-Blue cell viability assay. Conditions: MDA-MB-231, 72 h. A digest of the protocol:
as §1

Experiment [3] has as its system OVCAR-3. The experiment is described as follows: Cytotoxicity against human OVCAR-3 cells after 72 hrs by Cell Titer-Blue cell viability assay. Conditions: OVCAR-3, 72 h. The gist of the method: as §1

A word on the IC50: it is the concentration that inhibits the measured activity by half. With `CCc1c(OC)cc2c(c1O)C(=O)C(C(C)c1c(OC)cc3c(c1O)C(=O)C=C(OC)C3=O)=C(O)C2=O` (racemic), the IC50 in experiment [1] is 15 µM; in experiment [2], 17 µM; in experiment [3], 18 µM.
Regarding `CC(=O)O[C@H]1C(=O)[C@@]2(C)[C@H]([C@H](OC(=O)c3ccccc3)[C@]3(O)C[C@H](OC(=O)[C@H](O)[C@@H](NC(=O)c4ccccc4)c4ccccc4)C(C)=C1C3(C)C)[C@]1(OC(C)=O)CO[C@@H]1C[C@@H]2O` [PACLITAXEL], the results for the concentration for half-maximal inhibition (IC50) in experiment [2] and in experiment [3] were 0.0002 µM and 0.0051 µM, respectively.
For `CCc1c(OC)cc2c(c1O)C(=O)C=C(OC)C2=O`, the half-maximal inhibitory concentration (IC50) in experiment [1] was found to be 2.1 µM; in experiment [2] it was 7.8 µM; in experiment [3], 7.3 µM.
The corresponding values for `COC1=CC(=O)c2c(cc(OC)c(C(C)O)c2O)C1=O` (racemic) are 3 µM, 12 µM and 7.9 µM.
As for `COC1=CC(=O)c2c(cc(OC)c(C(C)OC)c2O)C1=O` (racemic), the concentration for half-maximal inhibition (IC50) in experiment [1] is 3.4 µM; in experiment [2], 12 µM; in experiment [3], 13 µM.
The like results for `CCc1c(OC)cc2c(c1O)C(=O)C[C@@H](OC)[C@H]2O` were, in that order, greater than 25 µM, greater than 25 µM and greater than 25 µM.
Turning to `COC1=CC(=O)c2c(cc(OC)c(C(C)OC(C)=O)c2O)C1=O` (racemic), the figures for the concentration for half-maximal inhibition (IC50) in experiment [1], in experiment [2] and in experiment [3] were 0.7 µM, 6.2 µM and 0.9 µM, respectively.
The corresponding values for `COC1=CC(=O)c2c(cc(OC)c(C(C)C3=C(O)C(=O)c4cc(OC)cc(O)c4C3=O)c2O)C1=O` (racemic) are 3.6 µM, 20 µM and 17 µM.
The like results for `COC1=CC(=O)c2c(cc(OC)c(C)c2O)C1=O` were, in that order, 3.2 µM, 15 µM and 9.6 µM.
The corresponding values for `COC1=CC(=O)c2c(cc(OC)c(C(C)C3=C(O)C(=O)c4cc(O)c(C(C)=O)c(O)c4C3=O)c2O)C1=O` (racemic) [KIRSCHSTEININ] are 2.2 µM, 4.4 µM and 6.6 µM.
